Calls of active or inactive are those of the source. The rule behind the calls is not given here.
Tests used:
Plasmodium falciparum [1] = test: Antimalarial activity against chloroquine-resistant Plasmodium falciparum Dd2 infected in human RBC after 72 hrs by DAPI staining based confocal microscopic method; assay type: functional; settings: Dd2, 72 h
Procedure, shortened: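 Triplicate runs, n = 3. Percent inhibition plotted against log dose, and IC50 fitted by nonlinear regression with variable slope. […] An initial single-point screen was run at 20 μM final concentration.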

MDA-MB-231 = test: Growth inhibition of human MDA-MB-231 cells after 72 hrs by alamar blue assay; assay type: functional, cell-based; settings: MDA-MB-231, 72 h
Procedure, shortened: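 MDA-MB-231 cells grown in DMEM with 10% FBS, 2 mM L-glutamine, penicillin and streptomycin at 37 °C, 5% CO2. Seeded at 10 000 cells/well, preincubated 24 h, then exposed to 100−0.1 μg/mL for 72 h; vehicle 0.1% or 1.0% DMSO. Alamar Blue read by absorbance at 570 nm (600 nm reference). Six replicates, expressed as % of vehicle control.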

[2] = Selectivity index, ratio of IC50 for HEK293 cells to IC50 for chloroquine-sensitive Plasmodium falciparum 3D7 infected in human RBC; assay type: toxicity; settings: HEK293 cells versus Plasmodium falciparum 3D7 in human RBC, read-out: Ratio IC50
Procedure, shortened: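 Selectivity index computed as the HEK293 IC50 divided by the P. falciparum 3D7 IC50, compared against puromycin as a nonselective standard.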

Plasmodium falciparum [3] = test: Growth inhibition of chloroquine-sensitive Plasmodium falciparum 3D7 infected in human RBC at 20 uM after 72 hrs by DAPI staining based confocal microscopic method relative to control; assay type: functional; settings: 3D7, 72 h, read-out: GI
Plasmodium falciparum [4] = test: Antimalarial activity against chloroquine-sensitive Plasmodium falciparum 3D7 infected in human RBC after 72 hrs by DAPI staining based confocal microscopic method; assay type: functional; settings: 3D7, 72 h
Procedure, shortened: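 Triplicate runs, n = 3. Percent inhibition plotted against log dose, and IC50 fitted by nonlinear regression with variable slope. An initial single-point screen was run at 20 μM final concentration.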

HEK293 = test: Growth inhibition of HEK293 cells after 72 hrs by PrestoBlue staining based fluorescence assay; assay type: cell-based; settings: Homo sapiens, HEK293, 72 h
Procedure, shortened: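 HEK293 cytotoxicity IC50s: percent inhibition plotted against log dose and fitted by nonlinear regression (variable slope). Experiments run in triplicate (n = 3).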

Plasmodium falciparum [5] = test: Growth inhibition of chloroquine-sensitive Plasmodium falciparum 3D7 infected in human RBC at 40 uM after 72 hrs by DAPI staining based confocal microscopic method relative to control; assay type: functional; settings: 3D7, 72 h, read-out: GI
Krebs2 = test: Inhibition of cap/HCV-mediated translation in mouse Krebs2 cell free extract expressing FF/HCV/IRES-Ren mRNA reporter transcript assessed as reduction in luciferase production at 20 uM after 60 mins; assay type: functional
Procedure, shortened: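 Krebs-2 in vitro translation extracts programmed with bicistronic firefly-HCV IRES-Renilla luciferase mRNA. Compounds at 10 mM DMSO stock, diluted to 200 μM in water before addition. Reactions incubated 60 min at 30 °C, then both luciferase activities read. Firefly signal reports cap-dependent translation; Renilla signal reports HCV IRES translation.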

[6] = Growth inhibition of HEK293 cells at 40 uM after 72 hrs by PrestoBlue staining based fluorescence assay relative to control; assay type: cell-based; settings: human, read-out: GI
Plasmodium falciparum [7] = test: Growth inhibition of chloroquine-resistant Plasmodium falciparum Dd2 infected in human RBC at 40 uM after 72 hrs by DAPI staining based confocal microscopic method relative to control; assay type: functional; settings: Dd2, 72 h, read-out: GI
Procedure, shortened: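 Percentage growth inhibition was read at 40 μM, a single concentration. The value is the mean of at least two independent measurements.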

[8] = Growth inhibition of HEK293 cells at 20 uM after 72 hrs by PrestoBlue staining based fluorescence assay relative to control; assay type: cell-based; settings: human, read-out: GI
[9] = Selectivity index, ratio of growth inhibitory effect against HEK293 cells at 20 uM to IC50 for chloroquine-sensitive Plasmodium falciparum 3D7 infected in human RBC; assay type: toxicity, cell-based; settings: HEK293 cells versus Plasmodium falciparum 3D7 in human RBC, read-out: Selectivity Index

`CC(=O)OC(OC(=O)c1ccccc1)C1=CC=C[C@H](O)[C@H]1OC(C)=O` (stereo partly drawn) showed an IC50 (Plasmodium falciparum [1]) of 2200 nM, an IC50 (MDA-MB-231) of 290 nM and a selectivity ratio [2] of 3. For the same molecule, the inhibition of growth at 20 µM (Plasmodium falciparum [3]) was no less than 90%, the IC50 (Plasmodium falciparum [4]) was 1200 nM and the IC50 (HEK293) was 3600 nM.
With `O=C(OCc1cc(O)ccc1O)c1ccccc1` the inhibition of growth at 40 µM (Plasmodium falciparum [5]) was 67% and the IC50 (MDA-MB-231) was 90 nM.
In the case of `CC(=O)O[C@H]1C=C[C@H](Cl)[C@](O)(COC(=O)c2ccccc2)[C@@H]1O`, the inhibition of growth at 40 µM (Plasmodium falciparum [5]) is reported as 95%, the IC50 (MDA-MB-231) is reported as 450 nM and the inhibition (Krebs2) is reported as “inactive”.
With `O=Cc1cccc(O)c1` [3-HYDROXYBENZALDEHYDE] the inhibition of growth at 40 µM (Plasmodium falciparum [5]) was 25%, the IC50 (MDA-MB-231) was 8200 nM and the inhibition (Krebs2) was “inactive”.
In the case of `COc1ccc(C[C@H](N)C(=O)N[C@H]2[C@@H](O)[C@H](n3cnc4c(N(C)C)ncnc43)O[C@@H]2CO)cc1` [PUROMYCIN], the selectivity ratio [2] is reported as 15.9 and the IC50 (Plasmodium falciparum [4]) is reported as 23 nM.
With `CC(=O)O[C@@H]1C=C[C@H](O)[C@@H](O)/C1=C/OC(=O)c1ccccc1` the IC50 (Plasmodium falciparum [1]) was 480 nM, the IC50 (MDA-MB-231) was 30 nM and the selectivity ratio [2] was 14. The inhibition of growth at 20 µM (Plasmodium falciparum [3]) was no less than 90%, the IC50 (Plasmodium falciparum [4]) was 200 nM and the IC50 (HEK293) was 2700 nM. The inhibition (Krebs2) was “inactive”.
In the case of `CC(=O)O[C@H](/C=C1/C=CC(=O)O1)COC(=O)c1ccccc1`, the inhibition at 72 h, 40 µM [6] is reported as 100%, the inhibition of growth at 40 µM (Plasmodium falciparum [7]) is reported as 100% and the inhibition of growth at 20 µM (Plasmodium falciparum [3]) is reported as no less than 90%. The IC50 (Plasmodium falciparum [4]) was 6670 nM and the inhibition (Krebs2) was “inactive”.
With `C[C@H]1[C@H](OC(=O)CCC(=O)O)O[C@@H]2O[C@@]3(C)CC[C@H]4[C@H](C)CC[C@@H]1[C@@]24OO3` [ARTESUNATE] the inhibition at 72 h, 20 µM [8] was 75%, the selectivity ratio at 20 µM [9] was greater than 22 and the IC50 (Plasmodium falciparum [4]) was 0.48 nM.
In the case of `CC(=O)O[C@H]1C=C[C@H](O)[C@@](O)(COC(=O)c2ccccc2)[C@@H]1OC(C)=O`, the inhibition of growth at 40 µM (Plasmodium falciparum [5]) is reported as 54%, the IC50 (MDA-MB-231) is reported as 2700 nM and the inhibition (Krebs2) is reported as “inactive”.
`O=C1C=C/C(=C/[C@@H](O)COC(=O)c2ccccc2)O1` showed an inhibition of growth at 40 µM (Plasmodium falciparum [5]) of 92% and an IC50 (MDA-MB-231) of 240 nM.
In the case of `CC(=O)OC[C@]1(O)[C@H](OC(=O)c2ccccc2)C=C[C@@H](OC(C)=O)[C@@H]1O`, the inhibition (Krebs2) is reported as “inactive”.
With `CC(=O)O[C@H](OC(=O)c1ccccc1)[C@@]12C=C[C@@H](c3ccc(C=O)cc31)[C@H](O)[C@H]2OC(C)=O` the inhibition of growth at 40 µM (Plasmodium falciparum [5]) was 98%.
Work on `C[C@H]1[C@@H](O)O[C@@H]2O[C@@]3(C)CC[C@H]4[C@H](C)CC[C@@H]1[C@@]24OO3` [ARTENIMOL] yielded an inhibition at 72 h, 20 µM [8] of 50%, an IC50 (Plasmodium falciparum [1]) of 0.15 nM and a selectivity ratio at 20 µM [9] greater than 22. It also gave an IC50 (Plasmodium falciparum [4]) of 0.11 nM.
In the case of `CC(=O)O[C@@H]1C=C[C@@H](OC(=O)c2ccccc2)[C@@](O)(COC(=O)c2ccccc2)[C@H]1OC(C)=O`, the inhibition of growth at 40 µM (Plasmodium falciparum [5]) is reported as 99%, the IC50 (MDA-MB-231) is reported as 2100 nM and the inhibition (Krebs2) is reported as “inactive”.
With `CC(=O)O[C@H]1C=C[C@H](Cl)[C@@](O)(COC(=O)c2ccccc2)[C@@H]1O` the inhibition of growth at 40 µM (Plasmodium falciparum [5]) was 72%, the IC50 (MDA-MB-231) was 120 nM and the inhibition (Krebs2) was “inactive”.
`COc1ccc2nc3cc(Cl)ccc3c(Nc3cc(CN4CCCC4)c(O)c(CN4CCCC4)c3)c2n1` [PYRONARIDINE] gave a selectivity ratio [2] of 494 and an IC50 (HEK293) of 1800 nM.
`CCc1nc(N)nc(N)c1-c1ccc(Cl)cc1` [PYRIMETHAMINE] gave an IC50 (HEK293) of 4200 nM.
`CC(=O)O[C@@H]1C=C[C@H](O)[C@@H](OC(C)=O)/C1=C/OC(=O)c1ccccc1` gave an IC50 (Plasmodium falciparum [1]) of 3400 nM, an IC50 (MDA-MB-231) of 290 nM and a selectivity ratio [2] of 4. For the same molecule, the inhibition of growth at 20 µM (Plasmodium falciparum [3]) was no less than 90%, the IC50 (Plasmodium falciparum [4]) was 620 nM and the IC50 (HEK293) was 2400 nM. For the same molecule, the inhibition (Krebs2) was “inactive”.

Reference: ChEMBL document CHEMBL4004787, “Polyoxygenated Cyclohexenes and Other Constituents of Cleistochlamys kirkii Leaves” (J Nat Prod, 2017)
